Data published in ChEMBL document CHEMBL2010756, “New 4-[(5-arylidene-2-arylimino-4-oxo-3-thiazolidinyl)methyl]benzoic acids active as protein tyrosine phosphatase inhibitors endowed with insulinomimetic effect on mouse C2C12 skeletal muscle cells” (Eur J Med Chem, 2012).
pIC50, pKi: −log10 of the molar value. The source made the active and inactive calls. No cut-off for these calls is given here.

What was measured:
Homo sapiens [1] = species on record: Homo sapiens; assay: Selectivity ratio of IC50 for human recombinant TCPTP to IC50 for human recombinant PTP1B
Procedure, shortened: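 IC50 values were from initial p-nitrophenylphosphate hydrolysis (400 nm) in pH 7.0 β,β-dimethylglutarate/EDTA/DTT buffer, fitted to a four-parameter equation. PTP1B (recombinant human, GST cleaved) was assayed at 37 °C with substrate at its Km. Commercial recombinant TC-PTP (0.02 µg) was assayed with 2.8 mM p-nitrophenylphosphate, stopped with KOH. The ratio is TC-PTP IC50 over PTP1B IC50.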

[2] = biological target: T1, Tyrosine-protein phosphatase non-receptor type 1 (Homo sapiens, UniProt P18031); assay: Competitive inhibition of GST-tagged human recombinant PTP1B expressed in Escherichia coli TB1 using p-nitrophenylphosphate as substrate by Line-Weaver Burk plot
T1 sequence (P18031 whole entry): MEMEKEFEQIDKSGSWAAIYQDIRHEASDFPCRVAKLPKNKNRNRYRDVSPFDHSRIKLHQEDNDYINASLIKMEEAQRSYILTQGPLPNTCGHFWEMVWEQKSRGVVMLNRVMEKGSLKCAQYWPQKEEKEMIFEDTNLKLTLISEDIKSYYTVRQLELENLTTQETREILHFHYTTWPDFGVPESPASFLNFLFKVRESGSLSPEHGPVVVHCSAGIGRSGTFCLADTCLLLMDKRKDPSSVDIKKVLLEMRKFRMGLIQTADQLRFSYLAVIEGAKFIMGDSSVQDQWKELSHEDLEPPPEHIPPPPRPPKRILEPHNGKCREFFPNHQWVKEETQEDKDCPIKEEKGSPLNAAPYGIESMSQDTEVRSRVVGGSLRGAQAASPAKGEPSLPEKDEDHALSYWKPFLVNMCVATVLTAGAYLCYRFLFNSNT
Procedure, shortened: (§1)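 Human enzymes were expressed in E. coli TB1 as GST fusions and purified on glutathione-Sepharose. GST was removed by thrombin (3 h, 37 °C), followed by gel filtration. Assays ran at 37 °C in pH 7.0 buffer (0.075 M β,β-dimethylglutarate, 1 mM EDTA, 5 mM DTT) with p-nitrophenylphosphate, read at 400 nm. Initial rates were measured in triplicate at differing substrate and inhibitor levels, and apparent Km was plotted against inhibitor concentration to give Ki.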

[3] = biological target: T2, Low molecular weight phosphotyrosine protein phosphatase (Homo sapiens, UniProt P24666); assay: Competitive inhibition of GST-tagged human recombinant LMW-PTP IF2 expressed in Escherichia coli TB1 using p-nitrophenylphosphate as substrate by Line-Weaver Burk plot; procedure, shortened: as §1
T2 sequence (P24666 whole entry): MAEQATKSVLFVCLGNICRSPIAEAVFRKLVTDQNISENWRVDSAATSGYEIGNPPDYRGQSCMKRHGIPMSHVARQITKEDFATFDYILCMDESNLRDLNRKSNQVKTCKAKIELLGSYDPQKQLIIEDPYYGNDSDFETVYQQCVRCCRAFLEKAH

[4] = biological target: T3, Tyrosine-protein phosphatase non-receptor type 2 (Homo sapiens, UniProt P17706); assay: Competitive inhibition of human recombinant TCPTP using p-nitrophenylphosphate as substrate by Line-Weaver Burk plot
T3 sequence (P17706 whole entry): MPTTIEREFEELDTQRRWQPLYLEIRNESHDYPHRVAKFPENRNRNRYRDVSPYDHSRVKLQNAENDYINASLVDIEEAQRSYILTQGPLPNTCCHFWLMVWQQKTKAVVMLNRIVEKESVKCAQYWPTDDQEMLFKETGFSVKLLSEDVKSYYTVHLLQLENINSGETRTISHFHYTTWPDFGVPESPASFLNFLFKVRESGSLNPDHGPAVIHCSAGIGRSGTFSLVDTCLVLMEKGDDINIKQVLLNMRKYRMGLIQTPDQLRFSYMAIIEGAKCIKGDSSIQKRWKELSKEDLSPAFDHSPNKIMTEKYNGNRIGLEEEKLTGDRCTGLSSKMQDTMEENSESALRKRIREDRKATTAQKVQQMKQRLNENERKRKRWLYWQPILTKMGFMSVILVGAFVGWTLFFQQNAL

[5] = biological target: T2, Low molecular weight phosphotyrosine protein phosphatase; assay: Competitive inhibition of GST-tagged human recombinant LMW-PTP IF1 expressed in Escherichia coli TB1 using p-nitrophenylphosphate as substrate by Line-Weaver Burk plot; procedure, shortened: as §1
C2C12 = assay: Cytotoxicity against mouse C2C12 cells at 25 uM after 2 hrs by MTT assay; assay type: cell-based; conditions: c2c12, 2 h
Procedure, shortened: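 C2C12 myoblasts were differentiated 4 days in DMEM/2% horse serum, then serum-starved 20 h. Compounds at 25 µM final (DMSO vehicle) were given for 2 h. MTT was added at 0.5 mg/ml final, 37 °C for 2 h. Cells were lysed in DMSO and formazan read at 570 nm, expressed as % of DMSO control, mean ± SE of three replicates.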

[6] = biological target: T4, Tyrosine-protein phosphatase non-receptor type 1 (Mus musculus) (UniProt P35821); assay: Inhibition of PTP1B in mouse C2C12 cells assessed as increase in intracellular 2-deoxyglucose uptake using [3H]glucose as substrate at 25 uM after 90 mins by scintillation counting; assay type: cell-based
T4 sequence (whole entry): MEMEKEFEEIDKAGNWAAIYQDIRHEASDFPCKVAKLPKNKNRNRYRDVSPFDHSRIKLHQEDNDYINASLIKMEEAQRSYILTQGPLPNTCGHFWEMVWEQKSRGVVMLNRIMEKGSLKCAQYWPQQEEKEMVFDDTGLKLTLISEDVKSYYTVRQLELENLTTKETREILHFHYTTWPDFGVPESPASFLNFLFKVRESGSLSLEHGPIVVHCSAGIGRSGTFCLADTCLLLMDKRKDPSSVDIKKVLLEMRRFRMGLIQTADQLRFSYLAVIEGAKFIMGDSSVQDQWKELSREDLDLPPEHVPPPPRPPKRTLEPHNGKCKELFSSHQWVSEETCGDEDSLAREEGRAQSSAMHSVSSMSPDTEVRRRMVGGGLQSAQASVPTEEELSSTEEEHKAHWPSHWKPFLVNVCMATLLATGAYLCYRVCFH
Procedure, shortened: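 C2C12 myotubes were differentiated and serum-starved 20 h, then treated 90 min with 25 µM compound (1.2% DMSO). Insulin 10 nM for 30 min was the positive control. 0.1 µCi 2-deoxy-D-[3H]glucose in Ringer–Hepes was taken up 15 min at 37 °C. Cells were washed with cold PBS, lysed in 0.2 M NaOH and counted by scintillation, normalized to protein. Mean ± SE of three replicates.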

[7] = biological target: T4, Tyrosine-protein phosphatase non-receptor type 1 (Mus musculus); assay: Inhibition of PTP1B in mouse C2C12 cells assessed as increase in insulin receptor beta tyrosine phosphorylation at 25 uM; assay type: cell-based
Procedure, shortened: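 Differentiated, 20 h serum-starved C2C12 myotubes were exposed to 25 µM compound (1.2% DMSO) for 90 min at 37 °C. Insulin 10 nM for 30 min served as positive control. Lysates in SDS sample buffer were run on SDS-PAGE and western blotted for phospho-IRβ, normalized to actin, in at least three experiments.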

Homo sapiens [8] = species on record: Homo sapiens; assay: Selectivity ratio of IC50 for human recombinant LMW-PTP IF2 to IC50 for human recombinant LMW-PTP IF1
Procedure, shortened: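 Recombinant human LMW-PTP IF1 and IF2 (GST cleaved off) were assayed at 37 °C in pH 7.0 β,β-dimethylglutarate/EDTA/DTT buffer. Fixed p-nitrophenylphosphate equal to each isoform's Km was used, with p-nitrophenolate read at 400 nm. IC50 came from fitting vi/v0 against inhibitor concentration to a four-parameter equation. The ratio is IF2 IC50 over IF1 IC50.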

SMILES | Ratio IC50 (Homo sapiens [1]) | pIC50 [2] | pIC50 [3] | pIC50 [4] | pIC50 [5] | Activity (C2C12) | inhibition [6] | inhibition [7] | Ratio IC50 (Homo sapiens [8]) | pKi [2]
COc1ccc(/N=C2\S/C(=C\c3ccc4ccccc4c3)C(=O)N2Cc2ccc(C(=O)O)cc2)cc1 | > 2 | 5.05 | 4.93 | 4.57 | 4.94 | Non-toxic | – | – | – | –
O=C(O)c1ccc(CN2C(=O)/C(=C/c3cccc(OCc4ccccc4)c3)S/C2=N\c2ccc(C(F)(F)F)cc2)cc1 | > 2 | 5.25 | < 3.82 | < 4.00 | 4.92 | Non-toxic | Active | Active | > 3 | –
O=C(O)c1ccc(CN2C(=O)/C(=C/c3ccc(Oc4ccccc4)cc3)S/C2=N\c2ccc(C(F)(F)F)cc2)cc1 | 7.1 | 5.66 | 4.48 | 4.81 | 5.14 | Non-toxic | – | – | > 3 | –
O=C(O)c1ccc(CN2C(=O)/C(=C/c3cccc(Oc4ccccc4)c3)S/C2=N\c2ccc(C(F)(F)F)cc2)cc1 | 2 | 4.98 | < 3.82 | 4.69 | 4.86 | Non-toxic | Active | – | > 3 | –
COc1ccc(/N=C2\S/C(=C\c3cccc(OCc4ccccc4)c3)C(=O)N2Cc2ccc(C(=O)O)cc2)cc1 | > 2 | 5.29 | 4.76 | 4.94 | 5.02 | Non-toxic | inactive | Active | > 3 | –
O=C(O)c1ccc(CN2C(=O)/C(=C/c3ccc4ccccc4c3)S/C2=N\c2ccc(C(F)(F)F)cc2)cc1 | > 2 | 5.62 | 4.82 | 4.69 | 5.24 | Non-toxic | Active | Active | > 3 | –
O=C(O)c1ccc(CN2C(=O)/C(=C/c3ccc(OCc4ccccc4)cc3)S/C2=N\c2ccc(C(F)(F)F)cc2)cc1 | > 2 | 5.85 | 4.60 | 5.66 | 5.40 | Non-toxic | Active | Active | > 3 | 5.92
COc1ccc(/N=C2\S/C(=C\c3ccc(Oc4ccccc4)cc3)C(=O)N2Cc2ccc(C(=O)O)cc2)cc1 | > 2 | 5.60 | 4.74 | 5.15 | 4.95 | Non-toxic | inactive | Active | – | –
COc1ccc(/N=C2\S/C(=C\c3cccc(Oc4ccccc4)c3)C(=O)N2Cc2ccc(C(=O)O)cc2)cc1 | > 2 | 4.96 | 4.66 | 4.69 | 4.92 | Non-toxic | inactive | Active | > 3 | –
COc1ccc(/N=C2\S/C(=C\c3ccc(OCc4ccccc4)cc3)C(=O)N2Cc2ccc(C(=O)O)cc2)cc1 | > 2 | 5.52 | 5.04 | 5.02 | 5.19 | Non-toxic | inactive | inactive | 1.4 | –
